ChEMBL document CHEMBL2375292, “Biaryl tetrazolyl ureas as inhibitors of endocannabinoid metabolism: modulation at the N-portion and distal phenyl ring” (Eur J Med Chem, 2013)

Biological target: T1, Transient receptor potential cation channel subfamily A member 1 (Rattus norvegicus, UniProt Q6RI86)
Experiment: Agonist activity at rat TRPA1 receptor expressed in HEK293 cells assessed as increase in intracellular Ca2+ concentration by spectrofluorimetric analysis
Assay type: cell-based
Method in brief: (§1)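 HEK293 cells stably transfected with human TRPV1 or rat TRPA1 cDNA (pcDNA3, G-418 selection) were loaded 1 h at room temperature with Fluo-4-AM, washed and suspended in Tyrode's buffer pH 7.4. [Ca²⁺]i was read by stirred-cuvette spectrofluorimetry before and after adding test compound at various concentrations. Signal from untransfected cells was subtracted. Efficacy was taken as percent of ionomycin (4 µM) for TRPV1 and percent of allyl isothiocyanate (100 µM) for TRPA1; EC50 was also derived.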

T1 sequence (Q6RI86 whole entry): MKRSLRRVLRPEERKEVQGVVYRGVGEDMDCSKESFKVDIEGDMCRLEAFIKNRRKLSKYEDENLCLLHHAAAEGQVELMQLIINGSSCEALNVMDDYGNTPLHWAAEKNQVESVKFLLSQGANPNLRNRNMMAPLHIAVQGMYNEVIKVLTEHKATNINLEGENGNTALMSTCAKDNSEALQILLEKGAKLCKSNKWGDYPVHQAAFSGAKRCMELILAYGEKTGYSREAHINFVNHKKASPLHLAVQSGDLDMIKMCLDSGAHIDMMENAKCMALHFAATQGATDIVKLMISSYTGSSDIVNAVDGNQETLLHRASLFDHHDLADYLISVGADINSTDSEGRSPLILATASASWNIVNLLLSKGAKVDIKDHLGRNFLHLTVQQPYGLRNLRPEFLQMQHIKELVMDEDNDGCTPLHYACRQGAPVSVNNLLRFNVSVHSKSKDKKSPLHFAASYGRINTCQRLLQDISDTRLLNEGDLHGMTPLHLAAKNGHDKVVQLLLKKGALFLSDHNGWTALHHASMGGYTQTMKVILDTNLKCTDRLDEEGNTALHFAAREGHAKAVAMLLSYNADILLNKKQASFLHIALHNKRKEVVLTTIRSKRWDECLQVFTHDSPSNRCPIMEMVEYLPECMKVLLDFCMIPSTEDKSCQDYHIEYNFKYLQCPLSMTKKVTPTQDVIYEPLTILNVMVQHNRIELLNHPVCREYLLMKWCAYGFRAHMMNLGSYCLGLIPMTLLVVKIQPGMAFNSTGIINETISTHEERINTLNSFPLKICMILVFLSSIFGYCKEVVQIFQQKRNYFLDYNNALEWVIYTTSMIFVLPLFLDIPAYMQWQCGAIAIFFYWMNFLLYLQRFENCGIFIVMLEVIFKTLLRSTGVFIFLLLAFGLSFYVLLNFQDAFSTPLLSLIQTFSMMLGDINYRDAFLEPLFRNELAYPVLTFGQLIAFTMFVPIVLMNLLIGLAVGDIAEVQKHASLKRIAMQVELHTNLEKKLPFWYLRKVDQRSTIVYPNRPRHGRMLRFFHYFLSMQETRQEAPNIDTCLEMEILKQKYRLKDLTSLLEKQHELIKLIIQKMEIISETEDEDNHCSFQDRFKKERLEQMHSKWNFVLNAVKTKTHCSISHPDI

Row | EC50 [µM] | SMILES
1 | 21.7 | CN(C)C(=O)n1nnnc1Cc1ccc(-c2ccc(O)cc2)cc1
2 | 14.6 | CN(C)C(=O)n1nnc(Cc2ccc(-c3ccc(O)cc3)cc2)n1

The remaining lines, values behind:

Row | SMILES | EC50 [µM]
3 | CN(C)C(=O)n1nnnc1Cc1ccc(-c2cccc(O)c2)cc1 | 26.8
4 | Cc1ccc(-c2ccc(Cc3nnn(C(=O)N(C)C)n3)cc2)cc1 | 10.3
5 | CN(C(=O)n1nnnc1Cc1ccc(-c2ccccc2)cc1)C1CCCCC1 | 4.9
6 | O=C(N1CCCCC1)n1nnc(Cc2ccc(-c3ccccc3)cc2)n1 | 3.7

Biological target: Transient receptor potential cation channel subfamily A member 1 (Rattus norvegicus) (UniProt Q6RI86)
Experiment: Agonist activity at rat TRPA1 receptor expressed in HEK293 cells assessed as increase in intracellular Ca2+ concentration by spectrofluorimetric analysis relative to allyl isothiocyanate
Assay type: cell-based
Method in brief: as §1

Transient receptor potential cation channel subfamily A member 1 (Rattus norvegicus), sequence (Q6RI86 whole entry): as above

Row | Efficacy [%] | SMILES
7 | 40.5 | CN(C)C(=O)n1nnnc1Cc1ccc(-c2ccc(O)cc2)cc1
8 | 109 | CN(C)C(=O)n1nnc(Cc2ccc(-c3ccc(O)cc3)cc2)n1

The remaining lines, values behind:

Row | SMILES | Efficacy [%]
9 | COC(=O)c1cccc(-c2ccc(Cc3nnnn3C(=O)N(C)C)cc2)c1 | < 10
10 | CN(C)C(=O)n1nnnc1Cc1ccc(-c2cccc(O)c2)cc1 | 35.7
11 | Cc1ccc(-c2ccc(Cc3nnn(C(=O)N(C)C)n3)cc2)cc1 | 275
12 | CN(C(=O)n1nnnc1Cc1ccc(-c2ccccc2)cc1)C1CCCCC1 | 84.7
13 | O=C(N1CCCCC1)n1nnc(Cc2ccc(-c3ccccc3)cc2)n1 | 130

Biological target: T2, Transient receptor potential cation channel subfamily V member 1 (Homo sapiens, UniProt Q8NER1)
Experiment: Antagonist activity at human TRPV1 receptor expressed in HEK293 cells assessed as inhibition of capsaicin-induced intracellular Ca2+ elevation incubated for 5 mins prior to capsaicin-stimulation by spectrofluorimetric analysis
Assay type: cell-based
Method in brief: (§2)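 Fluo-4-loaded HEK293 cells stably expressing human TRPV1 or rat TRPA1, in Tyrode's buffer pH 7.4, received test compound in the cuvette 5 min before agonist: capsaicin 0.1 µM for TRPV1, AITC 100 µM for TRPA1. The [Ca²⁺]i rise with agonist alone was set to 100%. IC50 came from a variable-slope sigmoidal fit. Untransfected-cell signal was subtracted.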

T2 sequence (Q8NER1 whole entry): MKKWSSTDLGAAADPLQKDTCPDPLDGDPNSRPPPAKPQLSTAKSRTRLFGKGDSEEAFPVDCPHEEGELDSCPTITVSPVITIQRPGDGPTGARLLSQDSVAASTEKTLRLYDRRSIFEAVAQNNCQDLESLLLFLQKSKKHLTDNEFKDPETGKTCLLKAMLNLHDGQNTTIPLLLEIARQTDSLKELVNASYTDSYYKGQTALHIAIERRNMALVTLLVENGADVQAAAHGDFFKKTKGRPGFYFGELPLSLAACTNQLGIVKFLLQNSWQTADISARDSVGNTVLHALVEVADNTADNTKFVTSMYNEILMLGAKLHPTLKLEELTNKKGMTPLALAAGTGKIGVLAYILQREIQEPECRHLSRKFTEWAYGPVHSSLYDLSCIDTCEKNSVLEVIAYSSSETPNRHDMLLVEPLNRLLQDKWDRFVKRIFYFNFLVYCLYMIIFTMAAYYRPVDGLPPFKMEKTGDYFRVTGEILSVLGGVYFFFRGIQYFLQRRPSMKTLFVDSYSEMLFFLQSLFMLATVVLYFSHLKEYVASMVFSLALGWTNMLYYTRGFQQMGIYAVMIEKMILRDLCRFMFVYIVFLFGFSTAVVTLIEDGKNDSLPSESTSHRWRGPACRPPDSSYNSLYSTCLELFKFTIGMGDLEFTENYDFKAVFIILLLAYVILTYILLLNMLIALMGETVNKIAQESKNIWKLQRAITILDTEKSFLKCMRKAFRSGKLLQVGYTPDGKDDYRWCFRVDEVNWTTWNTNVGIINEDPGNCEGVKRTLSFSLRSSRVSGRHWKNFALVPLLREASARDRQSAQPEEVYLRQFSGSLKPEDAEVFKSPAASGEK

Row | IC50 [µM] | SMILES
14 | > 100 | CN(C)C(=O)n1nnnc1Cc1ccc(-c2ccc(O)cc2)cc1
15 | > 100 | CN(C)C(=O)n1nnc(Cc2ccc(-c3ccc(O)cc3)cc2)n1

The remaining lines, values behind:

Row | SMILES | IC50 [µM]
16 | COC(=O)c1cccc(-c2ccc(Cc3nnnn3C(=O)N(C)C)cc2)c1 | > 100
17 | CN(C)C(=O)n1nnnc1Cc1ccc(-c2cccc(O)c2)cc1 | 67.4
18 | Cc1ccc(-c2ccc(Cc3nnn(C(=O)N(C)C)n3)cc2)cc1 | 20.6
19 | CN(C(=O)n1nnnc1Cc1ccc(-c2ccccc2)cc1)C1CCCCC1 | 18.3
20 | O=C(N1CCCCC1)n1nnc(Cc2ccc(-c3ccccc3)cc2)n1 | 7.4

Biological target: T2, Transient receptor potential cation channel subfamily V member 1
Experiment: Agonist activity at human TRPV1 receptor expressed in HEK293 cells assessed as increase in intracellular Ca2+ concentration by spectrofluorimetric analysis
Assay type: cell-based
Method in brief: as §1

Row | SMILES | EC50 [µM]
21 | CN(C)C(=O)n1nnnc1Cc1ccc(-c2cccc(O)c2)cc1 | 25
22 | Cc1ccc(-c2ccc(Cc3nnn(C(=O)N(C)C)n3)cc2)cc1 | 4.8
23 | CN(C(=O)n1nnnc1Cc1ccc(-c2ccccc2)cc1)C1CCCCC1 | 13.4
24 | O=C(N1CCCCC1)n1nnc(Cc2ccc(-c3ccccc3)cc2)n1 | 1.8

Biological target: T2, Transient receptor potential cation channel subfamily V member 1
Experiment: Agonist activity at human TRPV1 receptor expressed in HEK293 cells assessed as increase in intracellular Ca2+ concentration by spectrofluorimetric analysis relative to ionomycin
Assay type: cell-based
Method in brief: as §1

Row | Efficacy [%] | SMILES
25 | < 10 | CN(C)C(=O)n1nnnc1Cc1ccc(-c2ccc(O)cc2)cc1
26 | < 10 | CN(C)C(=O)n1nnc(Cc2ccc(-c3ccc(O)cc3)cc2)n1

Second part, the molecule before the results:

Row | SMILES | Efficacy [%]
27 | COC(=O)c1cccc(-c2ccc(Cc3nnnn3C(=O)N(C)C)cc2)c1 | < 10
28 | CN(C)C(=O)n1nnnc1Cc1ccc(-c2cccc(O)c2)cc1 | 20
29 | Cc1ccc(-c2ccc(Cc3nnn(C(=O)N(C)C)n3)cc2)cc1 | 33.3
30 | CN(C(=O)n1nnnc1Cc1ccc(-c2ccccc2)cc1)C1CCCCC1 | 45.6
31 | O=C(N1CCCCC1)n1nnc(Cc2ccc(-c3ccccc3)cc2)n1 | 66.7

Biological target: T3, Monoglyceride lipase (Homo sapiens, UniProt Q99685)
T3 sequence (Q99685 whole entry): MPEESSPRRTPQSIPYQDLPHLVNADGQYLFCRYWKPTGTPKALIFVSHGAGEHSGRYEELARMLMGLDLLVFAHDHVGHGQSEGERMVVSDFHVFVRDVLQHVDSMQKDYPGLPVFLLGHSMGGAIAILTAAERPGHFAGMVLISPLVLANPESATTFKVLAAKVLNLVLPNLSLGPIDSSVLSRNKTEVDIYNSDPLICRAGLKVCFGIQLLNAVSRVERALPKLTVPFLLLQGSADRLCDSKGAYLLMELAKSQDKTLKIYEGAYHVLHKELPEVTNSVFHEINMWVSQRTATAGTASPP
Experiment: Inhibition of MAGL (unknown origin) expressed in African green monkey COS7 cell cytosolic fraction assessed as [3H]2-AG hydrolysis to [3H]arachidonic acid after 20 mins by beta counting analysis
Design: species or system COS-7

Row | SMILES | IC50 [µM]
32 | COC(=O)c1cccc(-c2ccc(Cc3nnnn3C(=O)N(C)C)cc2)c1 | > 1
33 | CN(C)C(=O)n1nnnc1Cc1ccc(-c2ccc(O)cc2)cc1 | > 1
34 | CN(C(=O)n1nnnc1Cc1ccc(-c2ccccc2)cc1)C1CCCCC1 | > 1

Biological target: T4, Fatty-acid amide hydrolase 1 (Rattus norvegicus, UniProt P97612)
T4 sequence (P97612 whole entry): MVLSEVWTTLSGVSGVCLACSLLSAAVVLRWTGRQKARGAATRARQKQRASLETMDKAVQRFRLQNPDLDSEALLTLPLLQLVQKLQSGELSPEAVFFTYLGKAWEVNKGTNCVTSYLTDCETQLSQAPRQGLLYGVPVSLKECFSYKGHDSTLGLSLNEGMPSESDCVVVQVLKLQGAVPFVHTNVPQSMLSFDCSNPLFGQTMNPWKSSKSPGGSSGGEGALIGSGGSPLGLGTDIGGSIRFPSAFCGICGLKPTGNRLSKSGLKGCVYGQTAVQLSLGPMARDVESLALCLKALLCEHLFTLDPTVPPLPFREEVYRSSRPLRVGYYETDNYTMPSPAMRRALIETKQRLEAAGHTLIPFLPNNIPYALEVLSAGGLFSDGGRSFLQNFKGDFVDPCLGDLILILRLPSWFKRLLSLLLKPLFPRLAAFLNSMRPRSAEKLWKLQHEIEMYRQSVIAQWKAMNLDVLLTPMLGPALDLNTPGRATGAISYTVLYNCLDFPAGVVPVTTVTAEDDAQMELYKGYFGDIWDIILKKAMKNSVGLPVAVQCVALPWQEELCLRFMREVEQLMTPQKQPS
Experiment: Inhibition of FAAH in rat brain membranes assessed as [14C]AEA hydrolysis to [14C]Ethanolamine after 30 mins by scintillation counting analysis
Assay type: cell membranes
Method in brief: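 Rat brain membranes were incubated with [¹⁴C]AEA in 50 mM Tris-HCl pH 9 for 30 min at 37 °C. Released [¹⁴C]ethanolamine in the aqueous phase was counted by scintillation after CHCl₃/CH₃OH 2/1 extraction. IC50 was the concentration giving 50% inhibition.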

Row | IC50 [µM] | SMILES
35 | 0.0167 | CN(C)C(=O)n1nnnc1Cc1ccc(-c2ccc(O)cc2)cc1
36 | 0.0054 | CN(C)C(=O)n1nnc(Cc2ccc(-c3ccc(O)cc3)cc2)n1

The remaining lines, values behind:

Row | SMILES | IC50 [µM]
37 | COC(=O)c1cccc(-c2ccc(Cc3nnnn3C(=O)N(C)C)cc2)c1 | 0.0121
38 | CN(C)C(=O)n1nnnc1Cc1ccc(-c2cccc(O)c2)cc1 | 0.003
39 | Cc1ccc(-c2ccc(Cc3nnn(C(=O)N(C)C)n3)cc2)cc1 | 0.0462
40 | CN(C(=O)n1nnnc1Cc1ccc(-c2ccccc2)cc1)C1CCCCC1 | 0.725
41 | O=C(N1CCCCC1)n1nnc(Cc2ccc(-c3ccccc3)cc2)n1 | 0.0681

Biological target: T1, Transient receptor potential cation channel subfamily A member 1
Experiment: Antagonist activity at rat TRPA1 receptor expressed in HEK293 cells assessed as inhibition of allyl isothiocyanate-induced intracellular Ca2+ elevation incubated for 5 mins prior to allyl isothiocyanate-stimulation by spectrofluorimetric analysis
Assay type: cell-based
Method in brief: as §2

Row | IC50 [µM] | SMILES
42 | > 100 | CN(C)C(=O)n1nnnc1Cc1ccc(-c2ccc(O)cc2)cc1
43 | 30.2 | CN(C)C(=O)n1nnc(Cc2ccc(-c3ccc(O)cc3)cc2)n1

The next lines start with the molecule.

Row | SMILES | IC50 [µM]
44 | COC(=O)c1cccc(-c2ccc(Cc3nnnn3C(=O)N(C)C)cc2)c1 | 99.8
45 | CN(C)C(=O)n1nnnc1Cc1ccc(-c2cccc(O)c2)cc1 | > 100
46 | Cc1ccc(-c2ccc(Cc3nnn(C(=O)N(C)C)n3)cc2)cc1 | 10.5
47 | CN(C(=O)n1nnnc1Cc1ccc(-c2ccccc2)cc1)C1CCCCC1 | 14.9
48 | O=C(N1CCCCC1)n1nnc(Cc2ccc(-c3ccccc3)cc2)n1 | 21.5
